# Screening data (PubChem)
# Rows were chosen to be rich in hits. Some 12% of all compounds tested hit in one or more screens of this group.
# L major viab – inhibitors of Leishmania major promastigote growth. AID 1063. Leishmania major promastigotes, resazurin fluorescence viability. 9% of 200,000 active. inhibition, % at 10 µM;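 note: promastigotes grown with compound for 44 hours at 28 °C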
# CHOP inhibitor – inhibitors of CHOP induction in ER stress response; CHO-K1 CHOP-promoter luciferase, tunicamycin-induced, 15-18 h; AID 2732; 3.8% of 220,000 active; inhibition, % at 10 µM;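 active = compounds that reduced the stress-induced luciferase reporter signal by more than about 70% of percent inhibition, limit read from the data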
# Rad51 HR inh – blocks human Rad51 in homologous recombination. Q06609. hRad51 DNA strand exchange, fluorescence dequenching. inhibition, % at 10 µM. 0.085% of 200,000 active. AID 1385;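 active = inhibition above 40% at the single screening dose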
#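 Material: Human Rad51 nucleoprotein filaments preassembled on unlabelled ssDNA | Also added: Labelled 47-mer dsDNA for strand exchange | Dosing: Single dose, 10 µM final compound | Schedule: 30-min compound preincubation and 15-min exchange, both room temperature | Technique: Fluorescence dequenching at 485/520 nm | Measure: Percent inhibition relative to plate controls and blanks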
# Wee1 stabilizer – human Wee1 degradation inhibition, primary screen; P30291; HeLa Luc-Wee1K328M stability, luciferase luminescence; 100% = proteasome inhibitor MG132 effect; reporter increase, % at 5 µM; 1.2% of 220,000 active; AID 1321;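 active = activation above the mean of all tested compounds plus 3 SD, set per screening run, cut at about 8.8% in these data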;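 note: cells exposed to compound for 20 h before luminescence read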
# PKD1 kinase inh – inhibitors of human PKD1 kinase | PKD1 kinase fluorescence polarization assay | AID 797 | 0.056% of 200,000 active | inhibition, % (no concentration beside the values) | Q15139
# Target sequence (Q15139 whole entry, looked up): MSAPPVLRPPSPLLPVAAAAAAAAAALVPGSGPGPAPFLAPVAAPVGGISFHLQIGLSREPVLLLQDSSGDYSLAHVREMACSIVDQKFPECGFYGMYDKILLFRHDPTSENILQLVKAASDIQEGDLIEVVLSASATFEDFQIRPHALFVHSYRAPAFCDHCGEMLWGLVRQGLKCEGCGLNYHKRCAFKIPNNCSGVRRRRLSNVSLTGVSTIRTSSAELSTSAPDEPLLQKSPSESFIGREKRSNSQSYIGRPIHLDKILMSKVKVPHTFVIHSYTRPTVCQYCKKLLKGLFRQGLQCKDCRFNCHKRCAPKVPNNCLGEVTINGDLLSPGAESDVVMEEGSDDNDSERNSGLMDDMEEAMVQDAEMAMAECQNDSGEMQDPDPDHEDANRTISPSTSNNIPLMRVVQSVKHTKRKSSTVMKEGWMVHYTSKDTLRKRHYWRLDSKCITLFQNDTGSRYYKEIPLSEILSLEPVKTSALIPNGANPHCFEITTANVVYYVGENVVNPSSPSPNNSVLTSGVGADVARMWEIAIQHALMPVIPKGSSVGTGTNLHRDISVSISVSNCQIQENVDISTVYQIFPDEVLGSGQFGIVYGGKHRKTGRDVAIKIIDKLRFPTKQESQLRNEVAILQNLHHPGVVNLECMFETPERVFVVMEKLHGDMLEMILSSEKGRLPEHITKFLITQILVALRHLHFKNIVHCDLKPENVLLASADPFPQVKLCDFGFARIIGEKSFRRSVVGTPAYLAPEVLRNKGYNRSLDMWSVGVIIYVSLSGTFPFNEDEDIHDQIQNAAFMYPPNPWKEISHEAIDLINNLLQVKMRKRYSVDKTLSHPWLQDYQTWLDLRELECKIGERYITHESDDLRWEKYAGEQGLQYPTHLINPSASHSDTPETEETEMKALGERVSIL
# Arbovirus anti – arbovirus infection inhibition | inhibition, % at 10 µM | arbovirus infection cell-based antiviral screen | 0.37% of 200,000 active | AID 1251; in the data active = inhibition above about 30%
# Hits are given with their value; n = inactive; x = no result given. Cut-off read from the data, not from the text of the source, unless noted: active = inhibition above about 50%; inactive = the rest.
SMILES,L major viab,CHOP inhibitor,Rad51 HR inh,Wee1 stabilizer,PKD1 kinase inh,Arbovirus anti
O=C(NCC(c1cccnc1)N1CCN(c2ccc(F)cc2)CC1)c1ccco1 (stereo unspecified),72,n,n,n,n,n
COc1ccc(N2CCc3c(C)nc4c(OC)cc(OC)cc4c32)cc1,100,n,n,n,n,n
O=C(CCSc1ccccc1)Nc1nccs1,n,n,n,n,n,n
COc1cc(C(=O)NC(=S)Nc2ccc(N3CCCC3)cc2)cc(OC)c1OC,n,75,n,n,n,n
CCN(CC)NC(=S)Nc1ccccc1,n,n,n,n,n,n
COC(=O)c1ccc(C#Cc2ccccc2)o1,x,n,n,n,x,x
O=c1[nH]c(=S)[nH]cc1Oc1ccc(Cl)cc1Cl,x,n,n,9.0,x,x
O=C(CN1CCCc2ccccc21)N/N=C/c1c(O)ccc2ccccc12,98.5,n,n,n,n,n
CN1CCc2cc3c(c4c2[C@H]1[C@H](O)c1ccccc1-4)OCO3,96,n,n,n,n,n
O=C(Cn1c(-c2cscn2)nc2ccccc21)Nc1ccccc1F,n,n,x,n,n,n
O=C(Nc1ccc(N2CCCC2)c(Cl)c1)c1ccc([N+](=O)[O-])o1,100.5,n,n,n,n,n
Cc1cc2nc(CCN(Cc3cccnc3)C(=S)Nc3ccc(F)cc3)[nH]c2cc1C,n,n,n,n,n,n
COCCOCC(O)CN1CCN(c2ccccc2)CC1 (stereo unspecified),n,n,n,n,n,n
Cc1[nH]c2ccc(F)cc2c1CCN(Cc1ccncc1)C(=S)Nc1ccccc1,74,n,n,n,n,n
C[n+]1c2n(c3ccccc31)N=C(c1ccc(Br)cc1)CS2,97,n,n,n,n,n
CC(=O)N1N=C2/C(=C/c3ccccc3)CCCC2C1c1ccccc1 (stereo unspecified),97,n,n,n,n,n
O=C(Nc1ccccc1O)c1ccc(NS(=O)(=O)c2cccc3cccnc23)cc1,n,n,x,n,n,n
Nc1nc(NCc2ccccc2)nc(NCc2ccccc2)c1[N+](=O)[O-],n,n,n,n,n,n
Cc1ccc(C)c(-n2c3nc(=O)n(C)c(=O)c-3cc3ccccc32)c1,x,n,n,n,x,x
CCOC(=O)C1CCCN(Cc2nc(CC3CC3)no2)C1 (stereo unspecified),x,n,n,n,x,x
COc1ccc(CCNC(=O)C2CCCN(Cc3nc(-c4ccccc4C)oc3C)C2)cc1OC (stereo unspecified),92.0,n,x,n,n,n
COc1ccc(N2C(=O)CN(Cc3ccc(OC)c(OC)c3)C2=S)cc1,n,n,n,n,n,n
CC1=NN(c2ccc(C)cc2)C(=O)/C1=C\C=C\c1ccccc1,100,n,n,n,n,n
CCn1c(CCNC(=O)c2ccc(OC)cc2)nnc1SCc1ccc(Cl)c(Cl)c1,93,n,n,n,n,n
CC1(C)Cc2c(C#N)c(N3CCN(C(=O)c4ccco4)CC3)nc(Cc3ccccc3)c2CO1,90,88,n,n,n,n
SMILES,L major viab,CHOP inhibitor,Rad51 HR inh,Wee1 stabilizer,PKD1 kinase inh,Arbovirus anti
COC(=O)C1=C(C)NC(=S)N(C(C)=O)C1c1ccc(OC)c(OC)c1 (stereo unspecified),n,n,n,n,n,n
CC1CC(C)CN(C(=O)c2ccc3c(=O)n(Cc4ccc5c(c4)OCO5)c(=S)[nH]c3c2)C1 (stereo unspecified),n,95.2,n,n,n,n
O=C(O)CCCC(=O)N1N=C(c2ccccc2)CC1c1ccc2nccnc2c1 (stereo unspecified),n,n,n,n,n,n
Cc1ccc(C)c(S(=O)(=O)N2CCN(CC(=O)N3CCc4ccccc4C3)CC2)c1,n,n,n,n,n,n
C=CCN1C(c2ccc(Br)cc2)=CS/C1=C(/C#N)c1nnc(N2CCOCC2)n1-c1ccccc1,56,n,x,n,n,n
CSC1=C(C#N)C(c2ccc(C(C)C)cc2)CC(=O)N1 (stereo unspecified),n,72.9,n,n,n,n
NC(=O)c1ccccc1NC(=O)c1ccccc1S(=O)(=O)c1ccccc1[N+](=O)[O-],65,n,n,n,n,n
CSc1ccc(S(=O)(=O)NCc2ccccc2Cl)cc1,n,n,n,n,n,n
Cc1ccc(-n2c(=O)[nH]c3c(C(N)=O)nc(CC(C)C)nc32)cc1,70,n,n,n,n,n
O=C(NCc1cccnc1)c1cccc(Cl)c1,n,n,x,n,n,n
COc1ccc(-c2nc(CS(=O)(=O)CC(=O)Nc3ccc(Cl)cc3)c(C)o2)cc1,n,97,n,n,n,n
COc1cc2c(cc1NC(=O)c1cc(-c3cccnc3)nc3ccc(C)cc13)oc1ccccc12,n,86,n,n,n,n
COc1ccc(C(C)=O)cc1COC(=O)c1c(C)noc1C,n,n,n,n,n,n
Clc1ccc(C2=Nc3cc(Cl)ccc3OC2)cc1,n,n,n,n,n,n
O=C(c1cnn2c(C(F)(F)F)cc(-c3ccccc3)nc12)N1CCOCC1,n,n,n,n,n,n
COC(=O)C(NC(=O)c1ccccc1C)(Nc1ncc(S(=O)(=O)c2ccc([N+](=O)[O-])cc2)s1)C(F)(F)F (stereo unspecified),n,n,n,n,n,n
CN(/N=C/c1cc(Cl)cc(Cl)c1O)c1c(Cl)cccc1[N+](=O)[O-],x,n,n,n,x,x
N=C(N)Cc1ccccc1Sc1ccccc1,98,n,x,n,n,n
CC1=CC(=O)C=C(C)C1=NOC(=O)c1cccc([N+](=O)[O-])c1,84,n,n,n,n,n
CCOc1ccc(-c2c(=O)n(OCc3nc4ccccc4[nH]3)c3ccccc3[n+]2[O-])cc1,x,n,n,n,x,x
O=C(C1=C[C@H](c2coc3ccccc3c2=O)C[C@H](OCc2ccc(CO)cc2)O1)N1CCN(Cc2ccc3c(c2)OCO3)CC1,n,n,n,n,n,n
COc1ccc(COc2cc(-c3cccc(OC)c3)nc3ccc(NC(=O)c4ccccc4)cc23)cc1,68,n,n,n,n,n
COc1ccc(C(=O)C2CCCN(Cc3cnc(N4CCOCC4)s3)C2)cc1F (stereo unspecified),x,n,n,n,x,x
CCN(C(=O)CSc1cc(C)c2cccc(C)c2n1)C1CCS(=O)(=O)C1 (stereo unspecified),n,n,n,n,n,n
COc1ccc(N2CCN(C(CNC(=O)C(=O)NCCC3=CCCCC3)c3ccco3)CC2)cc1 (stereo unspecified),86.2,87.0,n,n,n,n
Cc1[nH]c2ccccc2c1CCN(Cc1cccnc1)C(=S)Nc1cccc(F)c1,100,n,n,n,n,n
COc1cc(/C=C2/C(=O)ON=C2c2ccccc2)ccc1O,88,n,n,n,n,n
COc1ccc(NC(=O)N2CCN(c3cccc(C(F)(F)F)c3)CC2)cc1OC,n,n,n,n,n,n
CC(=O)Nc1ccc(S(=O)(=O)N(Cc2ccccc2)C(C)C)cc1,n,n,n,n,n,n
